High-throughput results from PubChem.
Yeast lifespan up: compounds extending yeast replicative lifespan, primary screen, S. cerevisiae, OD615. inhibition of the nicotinamide effect, % at 10 µM. AID 775, 2007. S. cerevisiae growth with nicotinamide; deaD strain in restrictive glucose medium. 130,000 compounds, 0.68% hits;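 active = inhibition above a set limit, placed 3 SD over the median of all compounds, cut at about 26% in these data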;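 also: 0% = nicotinamide-treated wells and 100% = cells grown without nicotinamide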
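Assay system: engineered S. cerevisiae DeaD replicative-lifespan strain, galactose-grown log-phase cells; Buffer or medium: CSMM-D glucose medium, restrictive; Probe or stimulus: nicotinamide 1.5 mM; Compound: single dose 10 µM compound, 0.25% DMSO; Schedule: 4 h preincubation then 48 h treatment at 30 °C; Technique: OD615 measurement.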
SDO1 yeast rescue: growth rescue of sdo1-depleted yeast, primary screen, S. cerevisiae, bone marrow failure model; S. cerevisiae sdo1-depleted JHY4D growth rescue, OD600 30 h; hits give high values; pdr5 snq2 efflux-pump mutant strain; z-score at 10 µM; 140,000 compounds, 0.21% hits; AID 817, 2007;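 active = z-score above 3 at both the 24 hr and the 30 hr optical density reads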;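 also: z-score against mean and SD of all compound wells on the same plate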
BB579 growth dn: growth inhibitors of yeast BB579 in restrictive medium, primary screen, yeast lifespan-shortening project, S. cerevisiae | OD615, 48 h | inhibition, % at 10 µM | 140,000 compounds, 0.51% hits | AID 804, 2007;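 active = inhibition above a set limit, 3 SD over the mean compound inhibition, cut at about 44% in these data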
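test system = yeast BB579 (DeaD) | buffer or medium = restrictive CSMM-D medium | doses = single compound dose of 10 µM, 0.25% DMSO final | times = 4 h preincubation and 48 h exposure at 30 °C | technique = culture absorbance at 615 nm | benchmarks = amphotericin B 10 µg/mL, positive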
RAM inhibit: inhibitors of the yeast RAM network, primary screen, dse1pr::URA3 reporter, 5-FOA selection. inhibition, % at 50 µM. S. cerevisiae dse1pr::URA3 reporter, 5-FOA growth OD615, 2 d; analog-sensitive cbk1-as2 kinase mutant strain. AID 868, 2007. 190,000 compounds, 1.8% hits;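 active = inhibition above a set limit, 3 SD over mean compound inhibition, cut at about 8.4% in these data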;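 also: 0% = DMSO-only wells with no growth and 100% = 10 µM 1-NA-PP1 full growth; inhibition rescues growth on 5-FOA so higher OD means more RAM inhibition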
* = called active by the depositor. Most compounds without a hit are left out; they make up all but 2.7% or so of the library.

For CSc1nnc(-c2ccco2)c(-c2ccco2)n1 the results were Yeast lifespan up -18, SDO1 yeast rescue -0.4, BB579 growth dn -54 and RAM inhibit 1.
For Cn1cnnc1Sc1ccc(C(=O)NCCC(c2ccccc2)c2ccccc2)cc1[N+](=O)[O-] the results were Yeast lifespan up 4, SDO1 yeast rescue 0.86, BB579 growth dn -42 and RAM inhibit 5.
O=S(=O)(Nc1cccc(-c2nc3cccnc3s2)c1)c1ccc2c(c1)OCCO2 was read as Yeast lifespan up -5, SDO1 yeast rescue -2.9, BB579 growth dn -38 and RAM inhibit 6.
For Cc1ccc([N+](=O)[O-])cc1NC(=O)C(C)NS(=O)(=O)c1ccc(F)cc1 (stereo not given) the results were RAM inhibit 2.
Cc1cc(NC(c2ccc(Cl)cc2)c2ccc3cccnc3c2O)no1 (stereo not given) was read as Yeast lifespan up -33, SDO1 yeast rescue -1.2, BB579 growth dn 95* and RAM inhibit -1.
`CCOC(=O)Cc1csc(NC(=O)COc2cc(C)cc(C)c2)n1` gave RAM inhibit 3.
`Cc1ccc(N=Cc2c(O)ccc3ccccc23)cc1F` gave Yeast lifespan up 36*, SDO1 yeast rescue -0.41, BB579 growth dn 5 and RAM inhibit 0.
Screening COc1ccc(NCc2ccc([N+](=O)[O-])s2)cc1 returned Yeast lifespan up 22, SDO1 yeast rescue 0.1, BB579 growth dn 27 and RAM inhibit 0.
Cc1sc2ncnc(N/N=C/c3ccccc3O)c2c1C was read as Yeast lifespan up 2, SDO1 yeast rescue -0.16, BB579 growth dn 68* and RAM inhibit -1.
COc1ccc(CC(=O)n2nc(-c3ccccc3)nc2NCc2ccco2)cc1 was read as Yeast lifespan up -14, SDO1 yeast rescue -1.6, BB579 growth dn -3 and RAM inhibit 10*.
For O=C(NCCc1ccccc1)N1c2ccccc2Sc2ccccc21 the results were Yeast lifespan up -9, SDO1 yeast rescue -1.5, BB579 growth dn -36 and RAM inhibit 9.8*.
Screening CCOC(=O)c1cccc(NC(=O)C(C)N2C(=O)c3ccccc3C2=O)c1 (stereo not given) returned Yeast lifespan up -6, SDO1 yeast rescue 0.63, BB579 growth dn -55 and RAM inhibit 2.
`COc1cccc(OC)c1C(=O)NNC(=O)c1cccc(COc2ccc3c(c2)CCC3)c1` gave Yeast lifespan up 6, SDO1 yeast rescue -0.95, BB579 growth dn -77 and RAM inhibit 1.
For O=C(CC(Nc1ccccc1)C(=O)O)c1ccccc1 (stereo not given) the results were Yeast lifespan up -7, SDO1 yeast rescue -0.98, BB579 growth dn -70 and RAM inhibit 3.
Cc1nn(-c2ccccc2)c(N)c1C(O)(CC(=O)C(F)(F)F)C(F)(F)F (stereo not given) was read as Yeast lifespan up 2, SDO1 yeast rescue 0.6, BB579 growth dn -42 and RAM inhibit 9.0*.
`FC(F)(F)c1nnc(-c2ccccc2)nc1Sc1ccccc1` gave Yeast lifespan up 10, SDO1 yeast rescue -1.4, BB579 growth dn -71 and RAM inhibit 8.
O=C(O)Cc1ccc(N=Cc2c(O)ccc3ccccc23)cc1 was read as Yeast lifespan up 57*, SDO1 yeast rescue -0.62, BB579 growth dn -30 and RAM inhibit 0.
N#Cc1ccc(-c2cccnc2)nc1SCc1ccc(Cl)cc1Cl was read as Yeast lifespan up 0, SDO1 yeast rescue -2.4, BB579 growth dn -35 and RAM inhibit 4.
For CC(C(=O)Nc1cccnc1)n1cc([N+](=O)[O-])cn1 (stereo not given) the results were RAM inhibit 1.
`Cc1cccc(Sc2nc(-c3ccccc3)ccc2C#N)c1` gave Yeast lifespan up -23, SDO1 yeast rescue -1.3, BB579 growth dn -27 and RAM inhibit 11*.
For Cc1ccc2c(c1)c1c3n2CCN(C(=O)CN2CCN(C)CC2)C3CCC1 (stereo not given) the results were Yeast lifespan up -18, SDO1 yeast rescue -0.02, BB579 growth dn 7 and RAM inhibit -1.
`N#CSCC(=O)c1cccc2ccccc12` gave Yeast lifespan up 0, SDO1 yeast rescue -1.3, BB579 growth dn 84* and RAM inhibit -1.
O=C(CNCc1ccccc1)Nc1ccc(Oc2ccccc2)cc1 was read as RAM inhibit 11*.
Cn1cccc1C(=O)OCC(=O)Nc1ccc2c(c1)OCO2 was read as RAM inhibit 0.
`Cc1ccc(S(=O)(=O)N(CC(=O)Nc2ccccc2C(=O)O)c2ccccc2C)cc1` gave RAM inhibit 8.7*.
`CCn1c2ccccc2c2cc(NC(=O)COc3ccccc3OC)ccc21` gave Yeast lifespan up -6, SDO1 yeast rescue -0.07, BB579 growth dn -9 and RAM inhibit 9.6*.
`COc1ccc(C2CC(c3cccs3)=NN2C(=O)CSc2nc3ccccc3o2)cc1` (stereo not given) gave Yeast lifespan up 0, SDO1 yeast rescue 0.14, BB579 growth dn -32 and RAM inhibit 8.5*.
COc1ccc(C(C)=O)cc1COC(=O)c1cnc(Cl)c(Cl)c1 was read as RAM inhibit 9.9*.
For Cc1[nH]n(-c2ccccc2)c(=O)c1N=Nc1nccs1 the results were Yeast lifespan up 34*, SDO1 yeast rescue 0.21, BB579 growth dn -39 and RAM inhibit 2.
For COc1ccc(OCC(=O)c2c(O)c3ccccc3oc2=O)cc1 the results were Yeast lifespan up 35, SDO1 yeast rescue 0.06, BB579 growth dn -20 and RAM inhibit -1.
Screening C=CCn1c(C)cc(C(=O)CSc2nnc(-c3cccc(S(=O)(=O)N(CC)CC)c3)o2)c1C returned Yeast lifespan up -12, SDO1 yeast rescue -0.26, BB579 growth dn -32 and RAM inhibit 11*.
For CCOC(=O)C(=O)c1cn(C2OCC(OC(C)=O)C(OC(C)=O)C2OC(C)=O)c2ccccc12 (stereo not given) the results were Yeast lifespan up 9, SDO1 yeast rescue 0.1, BB579 growth dn -31 and RAM inhibit 2.
COc1ccc(-c2cc(C(F)(F)F)nc(SCCC(=O)Nc3cc(C)on3)n2)cc1 was read as Yeast lifespan up -2, SDO1 yeast rescue -0.03, BB579 growth dn -24 and RAM inhibit 3.
`Oc1ccc(NCc2ccccc2OCc2ccccc2F)cc1` gave Yeast lifespan up 27*, SDO1 yeast rescue -0.17, BB579 growth dn -28 and RAM inhibit 4.
Cc1cc(C)c(C(=O)COC(=O)CCNS(=O)(=O)c2c(Cl)cccc2Cl)cc1C was read as Yeast lifespan up 5, SDO1 yeast rescue -0.58, BB579 growth dn -15 and RAM inhibit 10*.
For CC(C)n1nnnc1-c1ccc(Cl)cc1 the results were RAM inhibit -1.
For Cc1cccc(C(=O)N2CCC(=O)N(C(COCc3cccc(Cl)c3)Cc3ccccc3)CC2)c1 (stereo not given) the results were Yeast lifespan up 8, SDO1 yeast rescue -0.65, BB579 growth dn -21 and RAM inhibit 5.
For CCOC(=O)CSc1nc2ccc(NC(=O)CSc3nnnn3Cc3ccccc3)cc2s1 the results were SDO1 yeast rescue -1.2, BB579 growth dn -40 and RAM inhibit 9.5*.
`CCOC(=O)c1ccc(N/C=C\C(=O)c2cccc(OC)c2)cc1` gave Yeast lifespan up 2, SDO1 yeast rescue 0.45, BB579 growth dn -23 and RAM inhibit 10*.
COc1ccc(N(CC(=O)NC2CCCC2)C(=O)Cn2nnc(-c3ccc(F)cc3)n2)cc1OC was read as Yeast lifespan up -16, SDO1 yeast rescue -0.35, BB579 growth dn -52 and RAM inhibit 9.3*.
`COc1ccc(C2CC2C(C)=O)cc1` (stereo not given) gave RAM inhibit 0.
